In article PMC3267898 (The Journal of antibiotics, 2011):

Target: 20S proteasome (Homo sapiens, UniProt P28072+P28074+Q99436)
Experiment: Proteasome-Glo luminescent assay in MCF-7 cells
Type: cell-based
Conditions: MCF7, read-out: % Inhibition of 20S Proteasome / 20 μg/mL
Summary of the method: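 MCF-7 cells grown at 37°C, 5% CO2 in RPMI 1640 with 10% FBS, penicillin and streptomycin. Log-phase cells trypsinized, washed extensively, seeded at 7,500/well, incubated overnight. Test compound added in DMSO (final 0.2%), 2 h at 37°C. Luminescent read-out of proteasome chymotrypsin-like, trypsin-like or caspase-like activity. % inhibition versus solvent control. Bortezomib (5, 25 nM) was the positive control.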

| inhibition at 20 µg/mL [%] | Structure (SMILES) |
| --- | --- |
| 58 | COC(=O)[C@]12Oc3c(c(O)cc4c3[C@@H]3C=C[C@]5(C4)C(=C(O)c4c(O)cc(C)cc4[C@@H]5OC(C)=O)C3=O)C(=O)[C@]1(O)C(=O)C=C[C@@H]2O [compound 2, acremoxanthone D] |
| 1 | COC(=O)c1cccc(O)c1C(=O)c1c(O)cc(C)cc1O [compound 1, moniliphenone] |
